Results: the M2OR odorant receptor database
Residue numbers refer to the chain shown, from its start.

What was measured:
Conditions in all cases: stereoisomer not certain
OR6C65 (Homo sapiens) = biological target: T1, OR6C65 (Homo sapiens) (UniProt A6NJZ3)
T1 sequence (whole entry): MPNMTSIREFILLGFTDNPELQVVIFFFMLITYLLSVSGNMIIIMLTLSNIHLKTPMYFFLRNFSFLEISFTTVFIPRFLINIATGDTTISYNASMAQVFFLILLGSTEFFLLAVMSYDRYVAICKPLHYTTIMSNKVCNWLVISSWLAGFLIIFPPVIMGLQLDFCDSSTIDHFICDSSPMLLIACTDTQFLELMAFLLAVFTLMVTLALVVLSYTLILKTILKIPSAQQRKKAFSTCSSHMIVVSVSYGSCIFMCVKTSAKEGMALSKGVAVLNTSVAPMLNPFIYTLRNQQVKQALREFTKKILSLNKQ
Method in brief: (§1)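 Whether a receptor–molecule pair is responsive (active) rests on the original authors' judgment that its measured signal was statistically different from baseline. Pairs without that judgment are non-responsive (inactive). Sources used varied assay methods, commonly transient luciferase assays in mammalian cell lines.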

OR6C68 (Homo sapiens) = biological target: T2, OR6C68 (Homo sapiens) (UniProt A6NDL8)
T2 sequence (whole entry): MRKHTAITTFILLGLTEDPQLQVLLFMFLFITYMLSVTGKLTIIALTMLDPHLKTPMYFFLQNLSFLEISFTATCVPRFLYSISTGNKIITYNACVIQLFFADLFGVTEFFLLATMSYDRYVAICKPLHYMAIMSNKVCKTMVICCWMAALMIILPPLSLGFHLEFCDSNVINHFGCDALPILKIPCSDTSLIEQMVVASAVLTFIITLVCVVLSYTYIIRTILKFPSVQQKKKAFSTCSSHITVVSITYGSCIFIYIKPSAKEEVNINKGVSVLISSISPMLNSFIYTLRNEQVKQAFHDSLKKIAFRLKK
Method in brief: as §1

OR6C70 (Homo sapiens) = biological target: T3, OR6C70 (Homo sapiens) (UniProt A6NIJ9)
T3 sequence (whole entry): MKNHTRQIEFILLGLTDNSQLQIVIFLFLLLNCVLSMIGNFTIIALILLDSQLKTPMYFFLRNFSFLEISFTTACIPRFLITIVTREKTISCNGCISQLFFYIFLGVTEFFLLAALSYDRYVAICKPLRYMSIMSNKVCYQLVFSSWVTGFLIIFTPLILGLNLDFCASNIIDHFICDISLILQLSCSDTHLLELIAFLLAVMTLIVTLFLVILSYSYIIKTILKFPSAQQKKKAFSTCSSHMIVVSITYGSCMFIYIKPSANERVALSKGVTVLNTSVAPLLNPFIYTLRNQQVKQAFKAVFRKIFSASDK
Method in brief: as §1

OR6C74 (Homo sapiens) = biological target: T4, OR6C74 (Homo sapiens) (UniProt A6NCV1)
T4 sequence (whole entry): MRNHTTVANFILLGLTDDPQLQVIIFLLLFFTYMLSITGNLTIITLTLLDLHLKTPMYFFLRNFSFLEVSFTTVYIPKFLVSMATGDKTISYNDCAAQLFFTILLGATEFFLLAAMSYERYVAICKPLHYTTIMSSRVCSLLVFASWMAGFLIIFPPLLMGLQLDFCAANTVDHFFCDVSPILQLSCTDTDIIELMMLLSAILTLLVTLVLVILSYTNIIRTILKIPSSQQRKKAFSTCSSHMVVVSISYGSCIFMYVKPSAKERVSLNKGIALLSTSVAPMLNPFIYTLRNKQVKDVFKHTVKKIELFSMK
Method in brief: as §1

OR6C75 (Homo sapiens) = biological target: T5, OR6C75 (Homo sapiens) (UniProt A6NL08)
T5 sequence (whole entry): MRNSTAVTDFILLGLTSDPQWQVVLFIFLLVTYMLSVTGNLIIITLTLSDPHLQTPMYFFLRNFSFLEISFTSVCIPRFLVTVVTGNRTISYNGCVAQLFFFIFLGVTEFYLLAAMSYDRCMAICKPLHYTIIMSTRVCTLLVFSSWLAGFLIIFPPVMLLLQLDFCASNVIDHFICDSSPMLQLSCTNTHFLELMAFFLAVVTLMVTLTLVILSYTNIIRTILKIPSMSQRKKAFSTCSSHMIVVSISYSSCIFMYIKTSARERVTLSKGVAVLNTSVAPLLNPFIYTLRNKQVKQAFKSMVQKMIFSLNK
Method in brief: as §1

OR6C76 (Homo sapiens) = biological target: T6, OR6C76 (Homo sapiens) (UniProt A6NM76)
T6 sequence (whole entry): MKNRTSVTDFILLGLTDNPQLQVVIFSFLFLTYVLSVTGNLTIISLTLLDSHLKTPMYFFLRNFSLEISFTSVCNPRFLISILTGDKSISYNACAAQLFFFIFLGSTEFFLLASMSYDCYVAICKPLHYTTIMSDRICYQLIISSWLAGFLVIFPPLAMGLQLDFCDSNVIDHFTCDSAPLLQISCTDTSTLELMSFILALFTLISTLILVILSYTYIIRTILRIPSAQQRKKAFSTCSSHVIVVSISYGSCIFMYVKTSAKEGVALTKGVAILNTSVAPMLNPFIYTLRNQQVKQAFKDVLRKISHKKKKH
Method in brief: as §1

OR6F1 (Homo sapiens) = biological target: T7, OR6F1 (Homo sapiens) (UniProt Q8NGZ6)
T7 sequence (whole entry): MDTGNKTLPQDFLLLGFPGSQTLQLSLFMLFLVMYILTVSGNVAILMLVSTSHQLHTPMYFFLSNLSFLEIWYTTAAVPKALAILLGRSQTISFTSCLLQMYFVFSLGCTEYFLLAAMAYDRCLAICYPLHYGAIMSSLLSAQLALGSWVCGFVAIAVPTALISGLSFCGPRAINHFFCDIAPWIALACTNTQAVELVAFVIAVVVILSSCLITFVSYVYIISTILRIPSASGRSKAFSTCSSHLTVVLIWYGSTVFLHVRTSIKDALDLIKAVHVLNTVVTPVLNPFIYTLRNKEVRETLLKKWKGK
Method in brief: as §1

OR6J1 (Homo sapiens) = biological target: T8, OR6J1 (Homo sapiens) (UniProt Q8NGC5)
T8 sequence (whole entry): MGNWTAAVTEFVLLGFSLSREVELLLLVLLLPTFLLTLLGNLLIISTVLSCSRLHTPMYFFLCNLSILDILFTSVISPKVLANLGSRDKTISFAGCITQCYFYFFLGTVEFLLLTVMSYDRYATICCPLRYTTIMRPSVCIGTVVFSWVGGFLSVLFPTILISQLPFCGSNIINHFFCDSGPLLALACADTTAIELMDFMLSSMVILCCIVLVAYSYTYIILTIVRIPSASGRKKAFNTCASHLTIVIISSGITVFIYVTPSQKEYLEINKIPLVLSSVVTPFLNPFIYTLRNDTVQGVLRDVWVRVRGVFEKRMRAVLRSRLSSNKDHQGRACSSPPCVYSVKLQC
Method in brief: as §1

OR6K2 (Homo sapiens) = biological target: T9, OR6K2 (Homo sapiens) (UniProt Q8NGY2)
T9 sequence (whole entry): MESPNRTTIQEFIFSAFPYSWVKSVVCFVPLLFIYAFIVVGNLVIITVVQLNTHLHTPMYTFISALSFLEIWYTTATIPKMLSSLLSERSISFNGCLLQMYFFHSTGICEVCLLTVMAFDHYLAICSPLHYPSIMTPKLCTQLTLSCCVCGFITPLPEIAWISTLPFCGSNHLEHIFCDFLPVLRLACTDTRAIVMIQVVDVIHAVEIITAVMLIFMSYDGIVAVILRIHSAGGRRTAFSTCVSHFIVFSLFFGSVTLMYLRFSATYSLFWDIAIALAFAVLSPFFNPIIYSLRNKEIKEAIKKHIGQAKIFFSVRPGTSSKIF
Method in brief: as §1

OR6K3 = tested on: T10, OR6K3
T10 sequence (whole entry): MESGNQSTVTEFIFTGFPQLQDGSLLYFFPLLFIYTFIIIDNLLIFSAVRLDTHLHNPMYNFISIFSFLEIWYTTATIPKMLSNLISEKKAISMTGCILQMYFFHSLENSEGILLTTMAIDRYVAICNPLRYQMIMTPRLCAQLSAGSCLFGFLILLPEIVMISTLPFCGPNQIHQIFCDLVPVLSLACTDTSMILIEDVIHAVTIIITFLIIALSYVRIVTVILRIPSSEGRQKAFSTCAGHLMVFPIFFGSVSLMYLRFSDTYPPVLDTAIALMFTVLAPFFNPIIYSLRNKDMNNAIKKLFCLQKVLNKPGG
Method in brief: as §1

OR6K6 (Homo sapiens) = biological target: T11, OR6K6 (Homo sapiens) (UniProt Q8NGW6)
T11 sequence (whole entry): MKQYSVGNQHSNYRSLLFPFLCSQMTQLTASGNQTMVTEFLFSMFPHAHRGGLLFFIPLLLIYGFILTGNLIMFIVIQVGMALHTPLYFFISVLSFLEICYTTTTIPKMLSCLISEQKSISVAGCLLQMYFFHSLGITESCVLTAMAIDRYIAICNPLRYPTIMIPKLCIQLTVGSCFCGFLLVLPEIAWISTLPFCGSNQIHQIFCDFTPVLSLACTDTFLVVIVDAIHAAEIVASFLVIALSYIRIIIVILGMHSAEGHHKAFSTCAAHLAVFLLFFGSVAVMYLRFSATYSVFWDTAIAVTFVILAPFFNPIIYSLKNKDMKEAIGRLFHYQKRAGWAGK
Method in brief: as §1

OR6M1 (Homo sapiens) = biological target: T12, OR6M1 (Homo sapiens) (UniProt Q8NGM8)
T12 sequence (whole entry): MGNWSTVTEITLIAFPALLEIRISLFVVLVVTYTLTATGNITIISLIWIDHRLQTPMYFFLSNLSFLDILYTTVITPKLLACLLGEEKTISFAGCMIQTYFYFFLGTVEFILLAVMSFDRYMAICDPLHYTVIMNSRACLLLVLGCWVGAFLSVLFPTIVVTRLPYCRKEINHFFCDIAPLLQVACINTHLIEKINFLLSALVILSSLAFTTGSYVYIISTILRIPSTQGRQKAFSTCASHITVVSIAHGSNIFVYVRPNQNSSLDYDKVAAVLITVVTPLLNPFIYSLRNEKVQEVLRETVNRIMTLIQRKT
Method in brief: as §1

OR6M1 R224C = tested on: T13, OR6M1 R224C
T13 sequence (whole entry): T12 sequence (whole entry) with R224C
Method in brief: as §1

OR6M1 T276K = tested on: T14, OR6M1 T276K
T14 sequence (whole entry): T12 sequence (whole entry) with T276K
Method in brief: as §1

OR6N1 (Homo sapiens) = biological target: T15, OR6N1 (Homo sapiens) (UniProt Q8NGY5)
T15 sequence (whole entry): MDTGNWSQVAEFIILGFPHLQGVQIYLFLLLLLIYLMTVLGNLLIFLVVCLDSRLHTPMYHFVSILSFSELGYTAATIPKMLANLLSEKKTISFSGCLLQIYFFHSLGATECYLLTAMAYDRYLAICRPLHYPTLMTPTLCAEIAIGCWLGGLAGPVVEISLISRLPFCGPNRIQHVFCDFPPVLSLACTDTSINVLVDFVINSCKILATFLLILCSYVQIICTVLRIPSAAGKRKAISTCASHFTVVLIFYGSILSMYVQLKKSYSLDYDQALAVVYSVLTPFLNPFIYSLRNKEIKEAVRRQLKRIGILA
Method in brief: as §1

OR6N2 (Homo sapiens) = biological target: T16, OR6N2 (Homo sapiens) (UniProt Q8NGY6)
T16 sequence (whole entry): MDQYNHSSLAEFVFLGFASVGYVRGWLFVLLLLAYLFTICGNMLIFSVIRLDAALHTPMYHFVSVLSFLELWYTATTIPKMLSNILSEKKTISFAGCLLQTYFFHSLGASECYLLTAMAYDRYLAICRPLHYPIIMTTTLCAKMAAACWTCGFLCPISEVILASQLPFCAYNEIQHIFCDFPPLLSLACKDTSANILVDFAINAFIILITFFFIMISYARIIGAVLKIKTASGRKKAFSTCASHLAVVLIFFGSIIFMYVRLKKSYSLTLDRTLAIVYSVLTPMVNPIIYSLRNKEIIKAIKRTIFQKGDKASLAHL
Method in brief: as §1

OR6P1 (Homo sapiens) = biological target: T17, OR6P1 (Homo sapiens) (UniProt Q8NGX9)
T17 sequence (whole entry): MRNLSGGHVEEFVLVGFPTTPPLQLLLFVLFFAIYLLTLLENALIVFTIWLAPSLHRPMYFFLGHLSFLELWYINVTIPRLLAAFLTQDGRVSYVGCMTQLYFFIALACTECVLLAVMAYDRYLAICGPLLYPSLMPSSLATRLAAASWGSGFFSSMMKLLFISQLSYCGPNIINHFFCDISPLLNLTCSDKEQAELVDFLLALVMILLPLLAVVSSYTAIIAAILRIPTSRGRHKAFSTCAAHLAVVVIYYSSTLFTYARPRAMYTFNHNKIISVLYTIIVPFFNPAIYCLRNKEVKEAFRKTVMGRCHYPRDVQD
Method in brief: as §1

OR6Q1 (Homo sapiens) = biological target: T18, OR6Q1 (Homo sapiens) (UniProt Q8NGQ2)
T18 sequence (whole entry): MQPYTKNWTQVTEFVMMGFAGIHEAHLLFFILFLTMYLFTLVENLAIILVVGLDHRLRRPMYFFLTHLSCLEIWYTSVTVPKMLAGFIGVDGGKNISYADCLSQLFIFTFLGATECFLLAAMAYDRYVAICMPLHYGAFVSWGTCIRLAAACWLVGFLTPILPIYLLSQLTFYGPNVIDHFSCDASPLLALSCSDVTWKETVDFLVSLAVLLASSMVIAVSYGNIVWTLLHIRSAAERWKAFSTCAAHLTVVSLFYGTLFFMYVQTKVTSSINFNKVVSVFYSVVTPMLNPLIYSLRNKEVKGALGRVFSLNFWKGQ
Method in brief: as §1

Measured: odorant receptor agonist call;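 note: active if original authors judged signal statistically different from baseline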

CC1=C(O)C(=O)C(C)O1 (stereo not drawn)
inactive: all assays above
